Measurements published in paper PMC10698511 (RSC Advances, 2023).

Key:
[1] = Plasma protein binding, human; format: in vitro ADME
[2] = tested on: HeLa cells; test: Cell cycle assay in HeLa cells; format: cell-based; details: 48 h treatment
How it was run: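 HeLa cells (1 × 10^6) grown in 6-well plates and treated with test compound at several concentrations for 48 h. Cells harvested, fixed in 70% ethanol, held at −20 °C for 12 h, then stained with Muse cell cycle reagent for 30 min at room temperature in the dark. Phase distribution read on a Muse cell analyzer. G2/M percentages compared by one-way ANOVA.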

[3] = tested on: tubulin; test: Tubulin polymerization assay; format: biochemical; details: 0 to 8 μM, 1 h at 37 °C, absorbance 340 nm
How it was run: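 Commercial tubulin polymerization kit used per the manufacturer's protocol. Test compound mixed with tubulin in the supplied general tubulin buffer. Polymerization followed by absorbance at 340 nm for 1 h at 37 °C. Curves compared by two-way ANOVA.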

[4] = Plasma protein binding, mouse; format: in vitro ADME
[5] = tested on: HeLa cells; test: Antiproliferative activity against HeLa cells; format: cell-based; details: Homo sapiens, 48 h, read-out: HeLa IC50
How it was run: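 HeLa cells from ATCC in RPMI-1640 with 10% FBS and 1% penicillin-streptomycin at 37 °C, 5% CO2. Seeded at 10000 cells/well one day before treatment. Test compound added from DMSO solution and incubated for 48 h, then CCK-8 reagent added and absorbance read at 450 nm. IC50 is the mean of three independent determinations from triplicate samples.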

[6] = Microsomal stability in human liver microsomes; format: in vitro ADME; details: percentage remaining after 30 min, NADPH
[7] = Microsomal stability in mouse liver microsomes; format: in vitro ADME; details: percentage remaining after 30 min, NADPH

Row | fraction unbound [1] | fraction unbound [4] | IC50 [5] | Microsomal stability (%) Human [6] | Microsomal stability (%) Mouse [7] | Structure (SMILES) | cell cycle effect [2] | effect on tubulin polymerization [3]
1 | 0.187 | 0.152 | 0.044 ± 0.011 µM | – | – | O=C(Cc1ccc(-c2ccc(OCCN3CCOCC3)cc2)cn1)NCc1ccccc1 [Compound 8, Tirbanibulin, reference compound] | G2/M phase arrest | microtubule destabilizers
2 | 0.171 | 0.04 | 0.25 ± 0.06 µM | 20.2 ± 2.3% | 50.6 ± 1.2% | Cc1ccc(CNC(=O)Cn2ccc(-c3ccc(OCCN4CCOCC4)cc3)cc2=O)cc1 [Compound 56] | – | –
3 | – | – | 0.34 ± 0.11 µM | – | – | O=C(Cn1ccc(-c2ccc(OCCN3CCOCC3)cc2)cc1=O)NCc1ccc(F)cc1 [Compound 57] | – | –
